Measured values: ChEMBL document CHEMBL3526041, “Absorption, metabolism and excretion of [(14)C]mirabegron (YM178), a potent and selective β(3)-adrenoceptor agonist, after oral administration to healthy male volunteers” (Drug Metab Dispos, 2012)

Legend:
Plasma [1] = assay: Terminal elimination phase half life as total radioactivity in healthy human plasma at 160 mg, po as single dose; type: ADME, organism-based; design: dosed compound name [14C]Mirabegron; details: in vivo
Summary of the method: (§1)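 Four healthy men fasted overnight, then took one oral dose of 160 mg mirabegron containing 1.85 MBq [14C]mirabegron, dissolved in 20 mM sodium citrate pH 4.5. Blood was drawn into lithium heparin tubes from 0 to 168 h. Total radioactivity in whole blood and plasma was counted by liquid scintillation. Unchanged drug in plasma was measured by validated LC-MS/MS (1–500 ng/ml). Parameters were derived noncompartmentally; values are mean ± S.D., n=4.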

[2] = Terminal elimination phase half life as total radioactivity in healthy human urine at 160 mg, po as single dose; type: ADME, organism-based; design: dosed compound name [14C]Mirabegron; details: in vivo
Summary of the method: (§2)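 Same single oral 160 mg [14C]mirabegron solution in four fasted healthy men. Urine was collected over 0–6, 6–12 and 12–24 h, then in 24-h intervals to 408 h. Radioactivity was measured by scintillation counting. Unchanged drug was measured by LC-MS/MS (2–1000 ng/ml). Half-life came from log-linear regression of the terminal phase, and renal clearance was also calculated.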

Blood [3] = assay: Tmax as total radioactivity in healthy human whole blood at 160 mg, po as single dose; type: ADME, organism-based; design: dosed compound name [14C]Mirabegron; details: in vivo; summary of the method: as §1
Blood [4] = assay: Cmax as total radioactivity in healthy human whole blood at 160 mg, po as single dose; type: ADME, organism-based; design: dose 160 mg, route oral, dosed compound name [14C]Mirabegron; details: in vivo; summary of the method: as §1
Blood [5] = assay: AUC (infinity) as total radioactivity in healthy human whole blood at 160 mg, po as single dose; type: ADME, organism-based; design: dose 160 mg, time infinity, route oral, dosed compound name [14C]Mirabegron; details: in vivo; summary of the method: as §1
Blood [6] = assay: Terminal elimination phase half life as total radioactivity in healthy human whole blood at 160 mg, po as single dose; type: ADME, organism-based; design: dosed compound name [14C]Mirabegron; details: in vivo; summary of the method: as §1
[7] = Drug recovery in healthy human urine at 160 mg, po as single dose measured up to 408 hrs; type: ADME, organism-based; design: dosed compound name [14C]Mirabegron
Summary of the method: (§3)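 One oral dose of 160 mg [14C]mirabegron (1.85 MBq) given as a solution to four healthy men. Urine and feces were collected to 408 h; feces were homogenized and combusted. Expired air was trapped in hyamine hydroxide at set times to 96 h. All samples were counted by liquid scintillation. Cumulative excretion is given as % of administered radioactivity, mean ± S.D., n=4.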

[8] = Drug recovery in healthy human feces at 160 mg, po as single dose measured up to 408 hrs; type: ADME, organism-based; design: dosed compound name [14C]Mirabegron; details: in vivo; summary of the method: as §3
[9] = Drug recovery in healthy human expired air at 160 mg, po as single dose measured up to 96 hrs; type: ADME, organism-based; design: dosed compound name [14C]Mirabegron; details: in vivo; summary of the method: as §3
Homo sapiens [10] = assay: Total drug recovery in healthy human at 160 mg, po as single dose measured up to 408 hrs; type: ADME, organism-based; design: dosed compound name [14C]Mirabegron; details: in vivo; summary of the method: as §3
[11] = Drug recovery in healthy human urine at 160 mg, po as single dose measured up to 96 hrs; type: ADME, organism-based; design: dosed compound name [14C]Mirabegron; details: in vivo; summary of the method: as §3
Homo sapiens [12] = assay: Toxicity in healthy human assessed as changes in clinical lab values at 160 mg, po as single dose; type: organism-based; design: dosed compound name [14C]Mirabegron; details: in vivo
Summary of the method: (§4)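 Safety in the four dosed men was followed throughout admission: 12-lead ECGs, vital signs, hematology, biochemistry, urinalysis, and physical examinations after a single oral 160 mg [14C]mirabegron solution.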

Homo sapiens [13] = assay: Toxicity in healthy human assessed as vital signs at 160 mg, po as single dose; type: organism-based; design: dosed compound name [14C]Mirabegron; details: in vivo; summary of the method: as §4
Homo sapiens [14] = assay: Toxicity in healthy human assessed as ECG parameter at 160 mg, po as single dose; type: organism-based; design: dosed compound name [14C]Mirabegron; details: in vivo; summary of the method: as §4
Homo sapiens [15] = assay: Toxicity in healthy human assessed as changes in physical signs at 160 mg, po as single dose; type: organism-based; design: dosed compound name [14C]Mirabegron; details: in vivo; summary of the method: as §4
Plasma [16] = assay: Tmax as total radioactivity in healthy human plasma at 160 mg, po as single dose; type: ADME, organism-based; design: dosed compound name [14C]Mirabegron; details: in vivo; summary of the method: as §1
Plasma [17] = assay: Cmax as total radioactivity in healthy human plasma at 160 mg, po as single dose; type: ADME, organism-based; design: dose 160 mg, route oral, dosed compound name [14C]Mirabegron; details: in vivo; summary of the method: as §1
Plasma [18] = assay: AUC (infinity) as total radioactivity in healthy human plasma at 160 mg, po as single dose; type: ADME, organism-based; design: dose 160 mg, route oral, time infinity, dosed compound name [14C]Mirabegron; details: in vivo; summary of the method: as §1
[19] = Drug recovery in healthy human feces at 160 mg, po as single dose measured up to 96 hrs; type: ADME, organism-based; design: dosed compound name [14C]Mirabegron; details: in vivo; summary of the method: as §3
[20] = Drug recovery in healthy human plasma at 160 mg, po as single dose measured at 12 hrs; details: in vivo
[21] = Drug recovery in healthy human urine treated with [14C]mirabegron at 160 mg, po as single dose measured up to 48 hrs; type: ADME, organism-based; design: dosed compound name [14C]Mirabegron; details: in vivo
Summary of the method: (§5)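 Urine was collected at 0–6, 6–12, 12–24 and 24–48 h after a single oral 160 mg [14C]mirabegron dose in four men, with dichlorvos added. Samples underwent solid-phase extraction and radio-HPLC (C18, 40°C), with eluate fractions counted by scintillation. Each peak, as a percentage of eluted radioactivity, was converted to % of dose without recovery correction; mean ± S.D.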

Plasma [22] = assay: Drug recovery in healthy human plasma treated with [14C]mirabegron at 160 mg, po as single dose measured at 2 hrs; type: ADME, organism-based; design: dosed compound name [14C]Mirabegron; details: in vivo
Summary of the method: (§6)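 Plasma taken at 2, 4, 8 and 12 h from the four subjects was pooled at each time point, with dichlorvos added. Pools underwent solid-phase extraction, then HPLC with fractions counted by low-level liquid scintillation. Each peak is expressed as % of the radioactivity injected onto HPLC.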

Plasma [23] = assay: Drug recovery in healthy human plasma treated with [14C]mirabegron at 160 mg, po as single dose measured at 4 hrs; type: ADME, organism-based; design: dosed compound name [14C]Mirabegron; details: in vivo; summary of the method: as §6
Plasma [24] = assay: Drug recovery in healthy human plasma treated with [14C]mirabegron at 160 mg, po as single dose measured at 8 hrs; type: ADME, organism-based; design: dosed compound name [14C]Mirabegron; details: in vivo; summary of the method: as §6
Plasma [25] = assay: Drug recovery in healthy human plasma treated with [14C]mirabegron at 160 mg, po as single dose measured at 12 hrs; type: ADME, organism-based; design: dosed compound name [14C]Mirabegron; details: in vivo; summary of the method: as §6
[26] = Tmax in healthy human plasma at 160 mg, po as single dose; type: ADME, organism-based; design: dosed compound name [14C]Mirabegron; summary of the method: as §1
[27] = Cmax in healthy human plasma at 160 mg, po as single dose; type: ADME, organism-based; design: dose 160 mg, route oral, dosed compound name [14C]Mirabegron; summary of the method: as §1
[28] = AUC (infinity) in healthy human plasma at 160 mg, po as single dose; type: ADME, organism-based; design: dose 160 mg, route oral, time infinity, dosed compound name [14C]Mirabegron; summary of the method: as §1
[29] = Terminal elimination phase half life in healthy human plasma at 160 mg, po as single dose; type: ADME, organism-based; design: dosed compound name [14C]Mirabegron; details: read-out: beta t1/2 (converted); summary of the method: as §1
[30] = Terminal elimination phase half life in healthy human urine at 160 mg, po as single dose; type: ADME, organism-based; design: dosed compound name [14C]Mirabegron; details: read-out: beta t1/2 (converted); summary of the method: as §2
[31] = Apparent oral clearance in healthy human plasma at 160 mg, po as single dose; type: ADME, organism-based; design: dosed compound name [14C]Mirabegron; summary of the method: as §1
[32] = Apparent volume of distribution during terminal phase in healthy human plasma at 160 mg, po as single dose; type: ADME, organism-based; design: dosed compound name [14C]Mirabegron; details: read-out: Vz/F; summary of the method: as §1
[33] = Renal clearance in healthy human plasma at 160 mg, po as single dose; type: ADME, organism-based, Kidney; design: dosed compound name [14C]Mirabegron; summary of the method: as §2
[34] = Drug recovery in healthy human urine at 160 mg, po as single dose measured up to 48 hrs; type: ADME, organism-based; design: dosed compound name [14C]Mirabegron; details: read-out: Compound recovery; summary of the method: as §5
Plasma [35] = assay: Drug recovery in healthy human plasma at 160 mg, po as single dose measured at 2 hrs; type: ADME, organism-based; design: dosed compound name [14C]Mirabegron; details: in vivo; summary of the method: as §6
Plasma [36] = assay: Drug recovery in healthy human plasma at 160 mg, po as single dose measured at 4 hrs; type: ADME, organism-based; design: dosed compound name [14C]Mirabegron; details: in vivo; summary of the method: as §6
Plasma [37] = assay: Drug recovery in healthy human plasma at 160 mg, po as single dose measured at 8 hrs; type: ADME, organism-based; design: dosed compound name [14C]Mirabegron; details: in vivo; summary of the method: as §6
Plasma [38] = assay: Drug recovery in healthy human plasma at 160 mg, po as single dose measured at 12 hrs; type: ADME, organism-based; design: dosed compound name [14C]Mirabegron; details: in vivo; summary of the method: as §6
[39] = Absolute oral bioavailability in rat at 10 mg/kg; type: ADME, organism-based; design: dosed compound name [14C]Mirabegron; details: in vivo
[40] = Absolute oral bioavailability in rat at 30 mg/kg; type: ADME, organism-based; design: dosed compound name [14C]Mirabegron; details: in vivo
[41] = Absolute oral bioavailability in dog at 0.25 mg/kg; type: ADME, organism-based, Canis lupus familiaris; design: dosed compound name [14C]Mirabegron; details: in vivo
[42] = Absolute oral bioavailability in dog at 0.5 mg/kg; type: ADME, organism-based, Canis lupus familiaris; design: dosed compound name [14C]Mirabegron; details: in vivo
[43] = Absolute oral bioavailability in dog at 1 mg/kg; type: ADME, organism-based, Canis lupus familiaris; design: dosed compound name [14C]Mirabegron; details: in vivo
[44] = Absolute oral bioavailability in rat at 3 mg/kg; type: ADME, organism-based; design: dosed compound name [14C]Mirabegron; details: in vivo

Nc1nc(CC(=O)N[14c]2[14cH][14cH][14c](CCNC[C@H](O)c3ccccc3)[14cH][14cH]2)cs1
beta t1/2 (Plasma [1]): 28.2 h | beta t1/2 [2]: 84.5 h | Tmax (Blood [3]): 2.13 h | Cmax (Blood [4]): 777 ng/mL | AUC (Blood [5]): 13896 ng·h/mL | beta t1/2 (Blood [6]): 30.5 h | Radiolabel recovery ([7]; in vivo): 55% | Radiolabel recovery [8]: 34.2% | Radiolabel recovery [9]: Below limit of detection | Radiolabel recovery (Homo sapiens [10]): 89.2% | Radiolabel recovery [11]: 48.7% | Activity (Homo sapiens [12]): Non-toxic | Activity (Homo sapiens [13]): Non-toxic | Activity (Homo sapiens [14]): Non-toxic | Activity (Homo sapiens [15]): Non-toxic | Tmax (Plasma [16]): 2.25 h | Cmax (Plasma [17]): 879 ng/mL | AUC (Plasma [18]): 10443 ng·h/mL | Radiolabel recovery [19]: 29.3% | Radiolabel recovery [20]: metabolite_not_detected

Nc1nc(CC(=O)Nc2ccc(CC(=O)O)cc2)cs1.O=C(O)C(F)(F)F
Compound recovery [21]: 1.3% | Compound recovery (Plasma [22]): 2.2% | Compound recovery (Plasma [23]): 1.4% | Compound recovery (Plasma [24]): Below limit of detection | Compound recovery (Plasma [25]): Below limit of detection

CC(=O)Nc1ccc(CC(=O)O)cc1 [ACTARIT]
Compound recovery [21]: 0.6% | Compound recovery (Plasma [22]): Below limit of detection | Compound recovery (Plasma [23]): Below limit of detection | Compound recovery (Plasma [24]): Below limit of detection | Compound recovery (Plasma [25]): Below limit of detection

Nc1nc(CC(=O)Nc2ccc(CCNC[C@H](O)c3ccccc3)cc2)cs1 [MIRABEGRON]
Tmax [26]: 1 h | Cmax [27]: 371 ng/mL | AUC(0-inf) [28]: 2280 ng·h/mL | half-life [29]: 47.9 h | half-life [30]: 72.9 h | CL/F [31]: 1180 mL/min | Vd/F [32]: 4820 L | CL renal [33]: 295 mL/min | dose excreted at 408 h ([7]; read-out: Compound recovery): 25% | dose excreted at 48 h [34]: 18.4% | Compound recovery (Plasma [35]): 46.4% | Compound recovery (Plasma [36]): 30.9% | Compound recovery (Plasma [37]): 28.6% | Compound recovery (Plasma [38]): 31% | bioavailability [39]: 48.4% | bioavailability [40]: 75.7% | bioavailability [41]: 41.8% | bioavailability [42]: 64.6% | bioavailability [43]: 77.1% | bioavailability [44]: 23%
